From PubChem BioAssay
Active and inactive are the calls of the source.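 Rule for the calls, unless noted: active = fluorescence slope higher than the sample average by over 3 SD (cut at about -0.22 in these data, passing the limit was not always enough); inactive = the rest.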

Experiments:
[1] = inhibitors of TNFa-induced NFkB p65 translocation, primary screen, imaging, HUVEC, MLSMR starter and 10KST1 sets (AID 438;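 active = inhibition above 20% together with a positive visual image hit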;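 note: compound added about 3h40 before a 20 min TNFalpha stimulation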;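 for inhibition: signal is the nuclear over cytoplasmic p65 intensity ratio per well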); conditions: HUVEC TNFa-induced p65 nuclear translocation; cell count: measured here: nuclei count (cytotoxicity indicator), at 2.08 µM; inhibition: at 2 µM, stronger effect = higher value, 0% TNFa-plus-vehicle, 100% no-TNFa wells
[2] = inhibitors of E-selectin induction by TNFa, primary screen, imaging, HUVEC, immunofluorescence, MLSMR starter and 10KST1 sets (AID 487;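 active = visually confirmed hit in the image check and inhibition above 20%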;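 for inhibition: signal is fraction of cell area covered by stained E-selectin grains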;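 for nuclei count: 100% = median nuclei count of all wells on the same plate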); conditions: HUVEC TNFalpha-induced E-selectin immunofluorescence imaging, at 2 µM; inhibition: stronger effect = higher value; nuclei count: measured here: cell number, toxicity
[3] = DUSP6 inhibitors restoring Erk phosphorylation by chemical complementation, primary imaging in DUSP6-transfected HeLa (AID 609;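 active = compounds giving at least 50% inhibition in the cell-based MKP-3 phosphatase rescue imaging test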;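 for inhibition: phospho-Erk level distribution per well compared with pooled transfected vehicle control wells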); conditions: HeLa MKP-3 transfected, phospho-Erk imaging KS statistic, at 10 µM, cells stimulated with TPA for 15 min
[4] = target: Dual specificity protein phosphatase 6 (Homo sapiens) (UniProt Q16828); assay: as above; conditions: HeLa MKP-3 transfected, phospho-Erk imaging KS statistic; at 10 µM; stronger effect = higher value; cells stimulated with TPA for 15 min
[5] = target: Voltage-gated potassium channel subunit beta-2 (Rattus norvegicus) (UniProt P62483); assay: KvBeta enzyme negative modulators, primary screen, biochemical, NADPH fluorescence (AID 622); conditions: recombinant KvBeta, 4-cyanobenzaldehyde reduction, at 10 µM, stronger effect = higher value;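 note: slope of raw intensity against log time taken from 70 to 1610 s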
[6] = target: Voltage-gated potassium channel subunit beta-2 (Rattus norvegicus) (UniProt P62483); assay: KvBeta positive modulators, primary screen, biochemical, NADPH fluorescence (AID 623;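 active = NADPH fluorescence slope more negative than the mean of all samples by about 3 SD, 99.7% confidence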;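 note: fluorescence intensity change per second fitted from 20 to 320 s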); conditions: Recombinant KvBeta, NADPH fluorescence decrease slope, 10 min; at 10 µM; stronger effect = lower value
[7] = target: Muscarinic acetylcholine receptor M4 (Homo sapiens) (UniProt P08173); assay: compounds altering M4/GIRK thallium flux, either direction, primary screen, M4 allosteric agonist project, cell-based, HEK293 M4/GIRK, BTC-AM (AID 625;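 active = fluorescence slope after compound addition differing from the mean of all tested samples at 99.7% confidence, mostly higher but some lower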;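 note: thallium influx through GIRK channels coupled to M4 in HEK293 cells with BTC-AM dye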); conditions: at 10 µM, actives lie on both sides
In short: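 System: HEK293 cells with M4 receptor and GIRK channels | Incubation: Cells overnight at 37 °C, BTC-AM loading 1 h, reads 2 min total | Technique: Kinetic BTC-AM fluorescence sampled at 1 Hz, 10 s pre-addition baseline | Measure: Post-addition slope, 15–24 s, of baseline-normalized fluorescence | Control set: Carbachol positive, DMSO negative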

[8] = inhibitors of larval lipid processing in zebrafish, primary screen, whole organism, PED6 fluorescence, gall bladder and intestine (AID 686;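 active = a full or partial loss of lipid-probe fluorescence in the fish gall bladder, intestine or both, judged by eye; inactive = no fluorescence loss, or compound toxic to the fish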;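 note: larvae 5 to 7 days old with five fish per well; signal comes from phospholipase A2 cleavage of quenched PED6 carried via bile; overnight exposure to compound and PED6 before scoring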); conditions: Zebrafish larvae PED6 lipid processing, fluorescence scoring; screened at 20 µM (by protocol)
In short: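 Test system – live zebrafish larvae aged 5-7 days, whole organism · Buffer or medium – E3 fish medium · Reagent – quenched phospholipase substrate PED6, 100 nM final, ingested by larvae · Doses – 20 µM single dose · Incubation – overnight compound and PED6 incubation · Technique – visual fluorescence microscopy scoring of gall bladder, gut · Read-out basis – visual per-well fluorescence inhibition score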

[9] = inhibitors of Chlamydomonas gravitaxis, primary screen, whole organism, Chlamydomonas reinhardtii, WT vs cilia-less mutant, absorbance, 96-well (AID 463189;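 active = inhibition at or above 50% relative to wild type and mutant plate controls; inactive = inhibition below 50%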;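 note: 0% = wild type cc124 cells in DMSO and 100% = ciliumless bld1 mutant cells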); conditions: OD600 absorbance, 2 days, at 10 µM, stronger effect = higher value
[10] = measured here: cell density z-score
[11] = measured here: nuclear c-Myc green intensity z-score
[12] = measured here: nuclear pErk red intensity z-score, stronger effect = higher value

Dual specificity protein phosphatase 6 (Homo sapiens), sequence (Q16828 whole entry, looked up): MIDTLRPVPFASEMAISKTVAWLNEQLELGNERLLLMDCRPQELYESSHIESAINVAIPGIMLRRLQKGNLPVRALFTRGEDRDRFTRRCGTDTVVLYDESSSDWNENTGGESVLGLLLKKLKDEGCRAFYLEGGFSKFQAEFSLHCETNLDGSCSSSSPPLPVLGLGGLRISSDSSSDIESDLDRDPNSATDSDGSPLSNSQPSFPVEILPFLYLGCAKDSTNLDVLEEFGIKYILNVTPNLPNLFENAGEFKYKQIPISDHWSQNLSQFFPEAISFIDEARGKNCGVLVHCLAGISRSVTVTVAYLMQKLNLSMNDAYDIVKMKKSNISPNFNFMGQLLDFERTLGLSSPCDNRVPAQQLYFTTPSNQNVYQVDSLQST
Voltage-gated potassium channel subunit beta-2 (Rattus norvegicus), sequence (P62483 whole entry, looked up): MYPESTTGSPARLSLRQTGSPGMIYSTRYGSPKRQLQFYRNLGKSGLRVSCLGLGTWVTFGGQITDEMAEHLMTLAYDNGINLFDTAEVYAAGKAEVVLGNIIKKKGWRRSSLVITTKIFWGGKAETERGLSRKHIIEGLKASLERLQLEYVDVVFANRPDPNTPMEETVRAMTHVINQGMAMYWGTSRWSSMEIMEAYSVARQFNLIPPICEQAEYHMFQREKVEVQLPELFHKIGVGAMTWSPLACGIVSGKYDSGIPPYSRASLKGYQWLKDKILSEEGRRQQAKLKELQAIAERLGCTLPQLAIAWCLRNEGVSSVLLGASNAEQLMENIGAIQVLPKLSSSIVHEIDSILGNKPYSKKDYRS
Muscarinic acetylcholine receptor M4 (Homo sapiens), sequence (P08173 whole entry, looked up): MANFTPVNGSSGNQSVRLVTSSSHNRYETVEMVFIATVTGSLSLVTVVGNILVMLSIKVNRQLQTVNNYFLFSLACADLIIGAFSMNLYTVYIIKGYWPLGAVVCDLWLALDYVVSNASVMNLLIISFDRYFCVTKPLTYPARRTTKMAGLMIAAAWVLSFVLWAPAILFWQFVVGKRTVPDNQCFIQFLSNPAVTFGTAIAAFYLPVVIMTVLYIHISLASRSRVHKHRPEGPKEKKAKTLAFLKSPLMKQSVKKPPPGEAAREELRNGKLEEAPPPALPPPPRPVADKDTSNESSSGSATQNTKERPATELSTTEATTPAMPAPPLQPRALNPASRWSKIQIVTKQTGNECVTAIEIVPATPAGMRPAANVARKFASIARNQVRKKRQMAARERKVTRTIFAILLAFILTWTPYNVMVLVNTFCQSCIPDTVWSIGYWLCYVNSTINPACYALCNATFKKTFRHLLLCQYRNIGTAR

| SMILES | cell count [1] | inhibition [1] | inhibition [2] | nuclei count [2] | z-score [3, 10] | z-score [3, 11] | z-score [3, 12] | inhibition [4] | fluorescence slope [5] | NADPH fluorescence slope [6] | fluorescence slope [7] | outcome [8] | inhibition [9] |
| --- | --- | --- | --- | --- | --- | --- | --- | --- | --- | --- | --- | --- | --- |
| Cn1ncc2nc[nH]c(=O)c21 | 709 | 2% (inactive) | -49.9% (inactive) | 110% | -0.739 | -0.543 | 1.26 | 5.95% (inactive) | -0.579 (inactive) | -3.5e-05 (inactive) | 0.006 (inactive) | inactive | 30.9% (inactive) |
| O=C(NCCCn1ccnc1)c1cccnc1 | 412 | -1% (inactive) | -143% (inactive) | 187% | -0.692 | 0.968 | -0.483 | 5.65% (inactive) | -0.459 (inactive) | -0.000144 (inactive) | 0.00592 (inactive) | inactive | 0.663% (inactive) |
| N#Cc1c(NCCN)nc(NCc2ccccc2)c2c1CCN(Cc1ccccc1)C2 | 566 | 3% (inactive) | -151% (inactive) | 145% | 0.625 | -0.717 | 1.05 | 3.42% (inactive) | -0.466 (inactive) | -8.7e-06 (inactive) | 0.00448 (inactive) | active; weak signal in gallbladder and intestine | 15.7% (inactive) |
| CSc1nc2[nH]c3c(c2c2nncn12)CC(C)(C)OC3 | 554 | -4.9% (inactive) | -169% (inactive) | 129% | 0.946 | 0.54 | -1.06 | 5.42% (inactive) | -0.511 (inactive) | -8.3e-05 (inactive) | 0.00422 (inactive) | inactive | -2.07% (inactive) |
| CCc1ccc(-c2cn3nc(C)c(C)nc3n2)cc1 | 539 | -0.3% (inactive) | 5.5% (inactive) | 143% | 0.256 | -1.56 | -0.591 | 9.91% (inactive) | -0.0112 (inactive) | 2.5e-06 (inactive) | 0.00271 (inactive) | inactive | 23.7% (inactive) |
| COn1c(SC2CCCCC2)nc2ccccc2c1=O | 587 | -3.1% (inactive) | -35.7% (inactive) | 160% | 0.823 | 0.448 | -1.08 | -7.28% (inactive) | -0.48 (inactive) | -7.1e-05 (inactive) | 0.00976 (inactive) | inactive | 0.873% (inactive) |
| COc1ccc(CNc2oc(COc3ccc(Cl)cc3)nc2C#N)cc1 | 484 | 5.8% (inactive) | -33.3% (inactive) | 164% | 0.0253 | 0.364 | 0.0628 | -5.62% (inactive) | -0.474 (inactive) | -3.7e-05 (inactive) | 0.00987 (inactive) | inactive | 2.55% (inactive) |
| CC1(C)Cc2c(C#N)c(SCC(=O)c3ccccc3)nc(N3CCOCC3)c2CS1 | 567 | -9.1% (inactive) | -119% (inactive) | 93.2% | 0.0433 | -1.53 | 0.585 | 5.42% (inactive) | -0.491 (inactive) | 1.6e-05 (inactive) | 0.00928 (inactive) | inactive | 34.2% (inactive) |
| Cn1ncc(N=Cc2ccccc2O)c1C(=O)N1CCOCC1 | 723 | 6.6% (inactive) | -60.6% (inactive) | 172% | -0.778 | -0.56 | 0.451 | 7.93% (inactive) | -0.486 (inactive) | -9.6e-05 (inactive) | 0.00481 (inactive) | inactive | 32.2% (inactive) |
| Cc1ccc(-c2nn(CCC(=O)NCC3CCCO3)c(=O)c3ccccc23)cc1 (stereo unspecified) | 465 | -2.6% (inactive) | -99.3% (inactive) | 155% | -0.415 | 0.704 | -0.137 | -7.28% (inactive) | -0.422 (inactive) | -5.3e-05 (inactive) | 0.0051 (inactive) | inactive | -0.115% (inactive) |
| Cn1c(OCc2cccnc2)nc2c1c(=O)n(Cc1ccc(Br)cc1)c(=O)n2C | 723 | -15.3% (inactive) | -75% (inactive) | 172% | -1.07 | -0.35 | 0.344 | -5.95% (inactive) | -0.475 (inactive) | -4e-05 (inactive) | 0.00549 (inactive) | inactive | 32.6% (inactive) |
| COCCNC(=O)C(C#N)c1nc2ccccc2nc1N1CCN(Cc2ccc3c(c2)OCO3)CC1 (stereo unspecified) | 737 | -8.1% (inactive) | 11.8% (inactive) | 172% | -1.49 | 1.08 | 1.16 | -2.09% (inactive) | -0.474 (inactive) | -0.000128 (inactive) | 0.00436 (inactive) | inactive | 4.28% (inactive) |
| Cn1c(NCc2ccccc2)nc2c1c(=O)n(Cc1ccccc1)c(=O)n2C | 694 | -5.5% (inactive) | -54.8% (inactive) | 172% | 0.899 | -0.674 | 1.21 | 5.95% (inactive) | -0.461 (inactive) | -8.2e-05 (inactive) | 0.00535 (inactive) | inactive | 6.49% (inactive) |
| O=C1C(=O)N(Cc2cccnc2)C(c2ccccn2)/C1=C(/O)c1ccccc1 (stereo unspecified) | 620 | -5.9% (inactive) | -74.4% (inactive) | 158% | -0.531 | 0.731 | -0.436 | -8.95% (inactive) | -0.503 (inactive) | -6.6e-05 (inactive) | 0.00562 (inactive) | inactive | 6.67% (inactive) |
| Cc1cccc(-n2ncc3c(NCc4ccco4)ncnc32)c1 | 648 | -12.5% (inactive) | -84.2% (inactive) | 165% | 0.86 | -0.2 | -0.239 | 11.4% (inactive) | -0.385 (inactive) | -4.7e-05 (inactive) | 0.00641 (inactive) | inactive | 2.88% (inactive) |
| CCCc1cc(=O)oc2c(C)c(O)c(CN3CCCCC3)cc12 | 657 | -2.4% (inactive) | -23.3% (inactive) | 157% | -0.426 | -0.355 | 0.314 | 1.04% (inactive) | -0.00538 (inactive) | -1.8e-06 (inactive) | 0.00467 (inactive) | inactive | 0.97% (inactive) |
| COc1cccc(C(=O)c2sc(NC(C)C)nc2N)c1 | 637 | -11.5% (inactive) | 61.3% (inactive) | 158% | -0.552 | 2.2 | 0.884 | -3.95% (inactive) | -0.496 (inactive) | -7.1e-05 (inactive) | 0.00607 (inactive) | inactive | -1.39% (inactive) |
| CSc1nc2sc3c(c2c2nnnn12)CCC3 | 594 | -5.2% (inactive) | -73% (inactive) | 143% | -0.0727 | 0.543 | 0.37 | 1.63% (inactive) | -0.441 (inactive) | -0.000113 (inactive) | 0.00506 (inactive) | inactive | 17.9% (inactive) |
| CN1CCc2c(C#N)c(N3CCCCC3)nc(N3CCOCC3)c2C1 | 534 | -9.2% (inactive) | -129% (inactive) | 127% | 0.848 | -1.39 | 0.568 | -0.584% (inactive) | -0.418 (inactive) | -5.8e-05 (inactive) | 0.00417 (inactive) | inactive | 4.52% (inactive) |
| CC(C)COc1ccc(C(=O)OCCN2CCOCC2)c(O)c1 | 551 | -4.8% (inactive) | 5.6% (inactive) | 138% | 0.333 | -1.8 | 0.367 | 19.8% (inactive) | -0.366 (inactive) | -3.7e-07 (inactive) | 0.00568 (inactive) | inactive | 20.9% (inactive) |
| CCOC(=O)N1CCN(c2ncnc3c2cnn3-c2ccc(OC)cc2)CC1 | 638 | -4.6% (inactive) | -140% (inactive) | 149% | 0.712 | -0.105 | 0.21 | 13.4% (inactive) | -0.379 (inactive) | -4.6e-05 (inactive) | 0.00565 (inactive) | inactive | 0.263% (inactive) |
| CCCSc1nc(N2CCOCC2)c2c(c1C#N)CCCC2 | 569 | -12.9% (inactive) | -93.9% (inactive) | 147% | 0.303 | 0.327 | 2.25 | 10.9% (inactive) | -0.467 (inactive) | -0.000102 (inactive) | 0.00772 (inactive) | inactive | 5.19% (inactive) |
| CC(NC(=O)CSc1nnc(COc2ccccc2)o1)c1ccccc1 (stereo unspecified) | 397 | 1.7% (inactive) | -35.2% (inactive) | 134% | -0.868 | 0.275 | 1.84 | -6.86% (inactive) | -0.453 (inactive) | -0.000143 (inactive) | 0.00476 (inactive) | inactive | 5.02% (inactive) |
| NC(=O)C1CCN(CCC(=O)Nc2ccc(Br)cc2)CC1 | 619 | -14.3% (inactive) | -30.8% (inactive) | 163% | 0.663 | -1.51 | 0.0444 | 7.42% (inactive) | -0.426 (inactive) | -5.4e-05 (inactive) | 0.00492 (inactive) | inactive | 44% (inactive) |
| CN1C(=O)NC(c2ccccc2)C2=C1CN(Cc1ccccc1)C2=O (stereo unspecified) | 400 | -7.1% (inactive) | -56.6% (inactive) | 139% | 0.502 | -1.59 | 1.04 | -2.59% (inactive) | -0.501 (inactive) | -0.000103 (inactive) | 0.00419 (inactive) | inactive | 23.3% (inactive) |
| CCOC(=O)Cn1nc(C)c2ccccc2c1=O | 579 | -1.2% (inactive) | -43.5% (inactive) | 154% | 1.29 | -0.0748 | 0.243 | 7.21% (inactive) | -0.515 (inactive) | -0.000104 (inactive) | 0.00507 (inactive) | inactive | -2.22% (inactive) |
| CCOc1cccc(N2C(=O)CC(N(CCc3ccc(OC)c(OC)c3)C(=O)CC)C2=O)c1 (stereo unspecified) | 586 | -0.6% (inactive) | 2.4% (inactive) | 120% | -0.772 | 0.365 | -1.41 | -7.67% (inactive) | -0.453 (inactive) | -1.2e-05 (inactive) | 0.00547 (inactive) | inactive | -0.122% (inactive) |
